From ChEMBL document CHEMBL1157912, “Impact of nature and length of linker incorporated in agonists on toll-like receptor 9-mediated immune responses” (J Med Chem, 2010)

Columns and labels:
[1] = molecular target: T1, Toll-like receptor 9 (Homo sapiens) (UniProt Q9NR96); test: Induction of TLR9-mediated immune stimulation in human PBMC assessed as MIP1alpha production at 10 ug/ml after 24 hrs by luminex multiplex assay (RVb = 0.01 ng/ml)
T1 sequence (whole entry): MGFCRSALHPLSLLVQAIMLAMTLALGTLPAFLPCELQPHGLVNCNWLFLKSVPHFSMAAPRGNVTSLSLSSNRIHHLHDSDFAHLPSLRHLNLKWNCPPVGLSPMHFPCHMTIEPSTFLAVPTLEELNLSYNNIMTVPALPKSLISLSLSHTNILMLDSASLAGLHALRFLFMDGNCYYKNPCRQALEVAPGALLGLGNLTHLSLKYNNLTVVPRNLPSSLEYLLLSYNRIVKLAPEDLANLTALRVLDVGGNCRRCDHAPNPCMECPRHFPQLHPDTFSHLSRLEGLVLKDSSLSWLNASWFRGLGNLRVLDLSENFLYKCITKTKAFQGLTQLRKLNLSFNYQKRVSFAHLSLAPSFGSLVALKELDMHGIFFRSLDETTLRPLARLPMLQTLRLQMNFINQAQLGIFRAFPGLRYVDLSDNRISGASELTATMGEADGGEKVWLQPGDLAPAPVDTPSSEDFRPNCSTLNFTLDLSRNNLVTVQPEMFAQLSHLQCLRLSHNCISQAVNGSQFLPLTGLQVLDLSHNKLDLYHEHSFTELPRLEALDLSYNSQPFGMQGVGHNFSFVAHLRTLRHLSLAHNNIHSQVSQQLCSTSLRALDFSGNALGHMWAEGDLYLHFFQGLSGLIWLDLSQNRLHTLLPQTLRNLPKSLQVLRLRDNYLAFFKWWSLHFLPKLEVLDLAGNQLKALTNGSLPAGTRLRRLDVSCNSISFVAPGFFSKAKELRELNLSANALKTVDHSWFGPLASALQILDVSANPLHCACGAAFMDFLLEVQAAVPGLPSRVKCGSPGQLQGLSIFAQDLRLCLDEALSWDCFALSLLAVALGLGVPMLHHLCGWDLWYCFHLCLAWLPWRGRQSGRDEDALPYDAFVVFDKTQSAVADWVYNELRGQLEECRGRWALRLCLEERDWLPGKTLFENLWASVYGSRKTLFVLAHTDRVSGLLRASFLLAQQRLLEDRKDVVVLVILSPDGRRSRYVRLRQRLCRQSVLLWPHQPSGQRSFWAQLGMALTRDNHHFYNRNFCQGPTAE

[2] = molecular target: T1, Toll-like receptor 9 (Homo sapiens); test: Induction of TLR9-mediated immune stimulation in human PBMC assessed as MCP1 production at 2 ug/ml after 24 hrs by luminex multiplex assay (RVb = 0.08 +/- 0.02 ng/ml)
[3] = molecular target: T1, Toll-like receptor 9 (Homo sapiens); test: Induction of TLR9-mediated immune stimulation in human PBMC assessed as IL12 production at 10 ug/ml after 24 hrs by luminex multiplex assay (RVb = 0.00 ng/ml)
[4] = molecular target: T1, Toll-like receptor 9 (Homo sapiens); test: Induction of TLR9-mediated immune stimulation in human PBMC assessed as IL1Ralpha production at 10 ug/ml after 24 hrs by luminex multiplex assay (RVb = 0.12 +/- 0.03 ng/ml)
[5] = molecular target: T1, Toll-like receptor 9 (Homo sapiens); test: Induction of TLR9-mediated immune stimulation in human PBMC assessed as RANTES production at 2 ug/ml after 24 hrs by luminex multiplex assay (RVb = 0.05 +/- 0.04 ng/ml)
[6] = molecular target: T1, Toll-like receptor 9 (Homo sapiens); test: Induction of TLR9-mediated immune stimulation in human PBMC assessed as IP10 production at 10 ug/ml after 24 hrs by luminex multiplex assay (RVb = 0.00 ng/ml)
[7] = molecular target: T1, Toll-like receptor 9 (Homo sapiens); test: Induction of TLR9-mediated immune stimulation in human PBMC assessed as IL6 production at 10 ug/ml after 24 hrs by luminex multiplex assay (RVb = 0.01 ng/ml)
[8] = molecular target: T1, Toll-like receptor 9 (Homo sapiens); test: Induction of TLR9-mediated immune stimulation in human PBMC assessed as IP10 production at 2 ug/ml after 24 hrs by luminex multiplex assay (RVb = 0.00 ng/ml)
[9] = molecular target: T1, Toll-like receptor 9 (Homo sapiens); test: Induction of TLR9-mediated human B cell proliferation assessed as [3H]thymidine uptake after 56 hrs by scintillation counting
Method in brief: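 B cells were purified from human PBMCs (healthy volunteers), about 1 × 10⁵ cells, and stimulated with various agonist concentrations for 56 h. Cells were then pulsed with 0.75 μCi [³H]-thymidine and harvested 16 h later. Incorporation was counted by scintillation and reported as cpm.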

[10] = molecular target: T1, Toll-like receptor 9 (Homo sapiens); test: Induction of TLR9-mediated immune stimulation in human PBMC assessed as IL2R production at 10 ug/ml after 24 hrs by luminex multiplex assay (RVb = 0.02 +/- 0.01 ng/ml)
[11] = molecular target: T1, Toll-like receptor 9 (Homo sapiens); test: Induction of TLR9-mediated immune stimulation in human PBMC assessed as MCP1 production at 10 ug/ml after 24 hrs by luminex multiplex assay (RVb = 0.08 +/- 0.02 ng/ml)
[12] = molecular target: T1, Toll-like receptor 9 (Homo sapiens); test: Induction of TLR9-mediated immune stimulation in human PBMC assessed as IL6 production at 2 ug/ml after 24 hrs by luminex multiplex assay (RVb = 0.01 ng/ml)

| Activity [1] [ng/mL] | Activity [2] [ng/mL] | Activity [3] [ng/mL] | Activity [4] [ng/mL] | Activity [5] [ng/mL] | Activity [6] [ng/mL] | Activity [7] [ng/mL] | Activity [8] [ng/mL] | Activity [9] | Activity [10] [ng/mL] | Activity [11] [ng/mL] | Activity [12] [ng/mL] | SMILES |
| --- | --- | --- | --- | --- | --- | --- | --- | --- | --- | --- | --- | --- |
| 0.32 | 13.2 | 0.2 | 29.6 | 0.69 | 0.99 | 0.73 | 0.79 | Dose-dependent effect | 0.12 | 43.5 | 0.54 | Cc1cn([C@H]2C[C@H](OCC[C@H](O)COP(=O)(S)O[C@H]3C[C@H](n4cc(C)c(=O)[nH]c4=O)O[C@@H]3COP(=O)(S)O[C@H]3[C@@H](O)[C@H](n4ccc(N)nc4=O)O[C@@H]3COP(=O)(S)O[C@H]3C[C@H](n4cc(C)c(=O)[nH]c4=O)O[C@@H]3COP(=O)(S)O[C@H]3C[C@H](n4cc(C)c(=O)[nH]c4=O)O[C@@H]3COP(=O)(S)O[C@H]3C[C@H](n4ccc5c(=O)[nH]c(N)nc54)O[C@@H]3COP(=O)(S)O[C@H]3[C@@H](O)[C@H](n4ccc(N)nc4=O)O[C@@H]3COP(=O)(S)O[C@H]3C[C@H](n4cc(C)c(=O)[nH]c4=O)O[C@@H]3COP(=O)(S)O[C@H]3[C@@H](O)[C@H](n4cnc5c(=O)[nH]c(N)nc54)O[C@@H]3COP(=O)(S)O[C@H]3C[C@H](n4cc(C)c(=O)[nH]c4=O)O[C@@H]3COP(=O)(S)O[C@H]3[C@@H](O)[C@H](n4ccc(N)nc4=O)O[C@@H]3COP(=O)(S)O[C@H]3C[C@H](n4cc(C)c(=O)[nH]c4=O)O[C@@H]3CO)[C@@H](COP(=O)(S)O[C@H]3[C@@H](O)[C@H](n4ccc(N)nc4=O)O[C@@H]3COP(=O)(S)O[C@H]3C[C@H](n4cc(C)c(=O)[nH]c4=O)O[C@@H]3COP(=O)(S)O[C@H]3C[C@H](n4cc(C)c(=O)[nH]c4=O)O[C@@H]3COP(=O)(S)O[C@H]3C[C@H](n4ccc5c(=O)[nH]c(N)nc54)O[C@@H]3COP(=O)(S)O[C@H]3[C@@H](O)[C@H](n4ccc(N)nc4=O)O[C@@H]3COP(=O)(S)O[C@H]3C[C@H](n4cc(C)c(=O)[nH]c4=O)O[C@@H]3COP(=O)(S)O[C@H]3[C@@H](O)[C@H](n4cnc5c(=O)[nH]c(N)nc54)O[C@@H]3COP(=O)(S)O[C@H]3C[C@H](n4cc(C)c(=O)[nH]c4=O)O[C@@H]3COP(=O)(S)O[C@H]3[C@@H](O)[C@H](n4ccc(N)nc4=O)O[C@@H]3COP(=O)(S)O[C@H]3C[C@H](n4cc(C)c(=O)[nH]c4=O)O[C@@H]3CO)O2)c(=O)[nH]c1=O (stereo not given in full) |
| 0.07 | 0.2 | 0.05 | 33.8 | 0.16 | 0.02 | 0.03 | 0.01 |  | 0.07 | 0.37 | 0.02 | Cc1cn([C@H]2C[C@H](OCC(O)COP(=O)(S)O[C@H]3C[C@H](n4cc(C)c(=O)[nH]c4=O)O[C@@H]3COP(=O)(S)O[C@H]3[C@@H](O)[C@H](n4ccc(N)nc4=O)O[C@@H]3COP(=O)(S)O[C@H]3[C@@H](O)[C@H](n4cnc5c(N)ncnc54)O[C@@H]3COP(=O)(S)O[C@H]3[C@@H](O)[C@H](n4cnc5c(N)ncnc54)O[C@@H]3COP(=O)(S)O[C@H]3[C@@H](O)[C@H](n4ccc(N)nc4=O)O[C@@H]3COP(=O)(S)O[C@H]3[C@@H](O)[C@H](n4ccc(N)nc4=O)O[C@@H]3COP(=O)(S)O[C@H]3[C@@H](O)[C@H](n4cnc5c(N)ncnc54)O[C@@H]3COP(=O)(S)O[C@H]3[C@@H](O)[C@H](n4ccc(N)nc4=O)O[C@@H]3COP(=O)(S)O[C@H]3[C@@H](O)[C@H](n4cnc5c(N)ncnc54)O[C@@H]3COP(=O)(S)O[C@H]3[C@@H](O)[C@H](n4ccc(N)nc4=O)O[C@@H]3COP(=O)(S)O[C@H]3[C@@H](O)[C@H](n4cnc5c(N)ncnc54)O[C@@H]3CO)[C@@H](COP(=O)(S)O[C@H]3[C@@H](O)[C@H](n4ccc(N)nc4=O)O[C@@H]3COP(=O)(S)O[C@H]3[C@@H](O)[C@H](n4cnc5c(N)ncnc54)O[C@@H]3COP(=O)(S)O[C@H]3[C@@H](O)[C@H](n4cnc5c(N)ncnc54)O[C@@H]3COP(=O)(S)O[C@H]3[C@@H](O)[C@H](n4ccc(N)nc4=O)O[C@@H]3COP(=O)(S)O[C@H]3[C@@H](O)[C@H](n4ccc(N)nc4=O)O[C@@H]3COP(=O)(S)O[C@H]3[C@@H](O)[C@H](n4cnc5c(N)ncnc54)O[C@@H]3COP(=O)(S)O[C@H]3[C@@H](O)[C@H](n4ccc(N)nc4=O)O[C@@H]3COP(=O)(S)O[C@H]3[C@@H](O)[C@H](n4cnc5c(N)ncnc54)O[C@@H]3COP(=O)(S)O[C@H]3[C@@H](O)[C@H](n4ccc(N)nc4=O)O[C@@H]3COP(=O)(S)O[C@H]3[C@@H](O)[C@H](n4cnc5c(N)ncnc54)O[C@@H]3CO)O2)c(=O)[nH]c1=O (stereo not given in full) |
| 0.27 | 0.25 | 0.19 | 83.9 | 1.57 | 0.04 | 0.58 | 0.03 | Dose-dependent effect | 0.21 | 3.31 | 0.16 | Cc1cn([C@H]2C[C@H](OCCOCCOCCOCCOCCOCCOP(=O)(S)O[C@H]3C[C@H](n4cc(C)c(=O)[nH]c4=O)O[C@@H]3COP(=O)(S)O[C@H]3[C@@H](O)[C@H](n4ccc(N)nc4=O)O[C@@H]3COP(=O)(S)O[C@H]3C[C@H](n4cc(C)c(=O)[nH]c4=O)O[C@@H]3COP(=O)(S)O[C@H]3C[C@H](n4cc(C)c(=O)[nH]c4=O)O[C@@H]3COP(=O)(S)O[C@H]3C[C@H](n4ccc5c(=O)[nH]c(N)nc54)O[C@@H]3COP(=O)(S)O[C@H]3[C@@H](O)[C@H](n4ccc(N)nc4=O)O[C@@H]3COP(=O)(S)O[C@H]3C[C@H](n4cc(C)c(=O)[nH]c4=O)O[C@@H]3COP(=O)(S)O[C@H]3[C@@H](O)[C@H](n4cnc5c(=O)[nH]c(N)nc54)O[C@@H]3COP(=O)(S)O[C@H]3C[C@H](n4cc(C)c(=O)[nH]c4=O)O[C@@H]3COP(=O)(S)O[C@H]3[C@@H](O)[C@H](n4ccc(N)nc4=O)O[C@@H]3COP(=O)(S)O[C@H]3C[C@H](n4cc(C)c(=O)[nH]c4=O)O[C@@H]3CO)[C@@H](COP(=O)(S)O[C@H]3[C@@H](O)[C@H](n4ccc(N)nc4=O)O[C@@H]3COP(=O)(S)O[C@H]3C[C@H](n4cc(C)c(=O)[nH]c4=O)O[C@@H]3COP(=O)(S)O[C@H]3C[C@H](n4cc(C)c(=O)[nH]c4=O)O[C@@H]3COP(=O)(S)O[C@H]3C[C@H](n4ccc5c(=O)[nH]c(N)nc54)O[C@@H]3COP(=O)(S)O[C@H]3[C@@H](O)[C@H](n4ccc(N)nc4=O)O[C@@H]3COP(=O)(S)O[C@H]3C[C@H](n4cc(C)c(=O)[nH]c4=O)O[C@@H]3COP(=O)(S)O[C@H]3[C@@H](O)[C@H](n4cnc5c(=O)[nH]c(N)nc54)O[C@@H]3COP(=O)(S)O[C@H]3C[C@H](n4cc(C)c(=O)[nH]c4=O)O[C@@H]3COP(=O)(S)O[C@H]3[C@@H](O)[C@H](n4ccc(N)nc4=O)O[C@@H]3COP(=O)(S)O[C@H]3C[C@H](n4cc(C)c(=O)[nH]c4=O)O[C@@H]3CO)O2)c(=O)[nH]c1=O (stereo not given in full) |
